Tests used:
[1] = Cytotoxicity against human KG1 cells assessed as growth inhibition after 48 hrs by MTT assay; format: functional, cell-based; conditions: KG-1, 48 h
Mus musculus = assay: Toxicity in BALB/c-nu mouse xenografted with human HEL cells assessed as effect on spleen at 120 mg/kg/day, po administered for 21 days; format: organism-based; parameters: route oral; conditions: in vivo, 504 h
Method in brief: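 Nude mice bearing HEL xenografts dosed orally 120 mg/kg/day for 21 days, 6 per group, controls on PBS/DMSO vehicle. After treatment, mice sacrificed and dissected to examine internal organs.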

Histone deacetylase 4 = Histone deacetylase 4 (Homo sapiens, UniProt P56524); assay: Inhibition of human recombinant HDAC4 expressed in baculovirus infected insect S9 cells using Ac-Leu-GlyLys(Tfa)-AMC as substrate after 30 mins by fluorescence assay
Histone deacetylase 4, sequence (P56524 whole entry): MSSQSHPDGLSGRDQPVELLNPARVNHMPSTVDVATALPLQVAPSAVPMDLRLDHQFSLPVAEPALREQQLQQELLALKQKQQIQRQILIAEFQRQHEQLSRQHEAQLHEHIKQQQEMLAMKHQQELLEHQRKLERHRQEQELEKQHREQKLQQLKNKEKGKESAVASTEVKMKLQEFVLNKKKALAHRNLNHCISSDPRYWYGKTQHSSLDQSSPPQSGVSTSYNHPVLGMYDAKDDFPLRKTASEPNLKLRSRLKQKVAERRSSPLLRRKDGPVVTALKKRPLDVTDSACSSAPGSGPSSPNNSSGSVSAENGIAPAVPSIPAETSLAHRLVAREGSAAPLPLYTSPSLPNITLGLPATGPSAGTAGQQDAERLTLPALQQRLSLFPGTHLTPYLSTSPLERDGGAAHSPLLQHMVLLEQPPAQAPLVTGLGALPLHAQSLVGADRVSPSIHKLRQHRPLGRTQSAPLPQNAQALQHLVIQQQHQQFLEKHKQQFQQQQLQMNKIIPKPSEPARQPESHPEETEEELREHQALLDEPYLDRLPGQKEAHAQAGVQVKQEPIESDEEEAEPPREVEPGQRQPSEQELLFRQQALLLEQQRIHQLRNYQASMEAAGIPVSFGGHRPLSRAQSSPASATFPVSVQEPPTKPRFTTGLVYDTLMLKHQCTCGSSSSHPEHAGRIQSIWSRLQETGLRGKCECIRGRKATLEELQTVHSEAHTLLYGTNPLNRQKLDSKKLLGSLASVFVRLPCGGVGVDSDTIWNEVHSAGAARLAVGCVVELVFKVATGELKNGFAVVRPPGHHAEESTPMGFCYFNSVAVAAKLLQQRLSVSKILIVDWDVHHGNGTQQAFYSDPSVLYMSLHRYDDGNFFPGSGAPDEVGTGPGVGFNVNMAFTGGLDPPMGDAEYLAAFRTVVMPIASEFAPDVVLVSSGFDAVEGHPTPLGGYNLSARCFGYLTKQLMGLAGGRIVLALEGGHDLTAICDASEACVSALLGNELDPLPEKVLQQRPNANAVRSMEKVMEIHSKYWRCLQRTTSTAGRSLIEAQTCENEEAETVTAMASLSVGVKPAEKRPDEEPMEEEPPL

IC50 (Histone deacetylase 4): 30 nM
Compound: O=C(CCCCCOc1no[n+]([O-])c1S(=O)(=O)c1ccccc1)NO
IC50 [1]: 1750 nM
Activity (Mus musculus): Non-toxic

Source: ChEMBL document CHEMBL3425494, “Design, synthesis, and antitumor evaluation of novel histone deacetylase inhibitors equipped with a phenylsulfonylfuroxan module as a nitric oxide donor” (J Med Chem, 2015)
